From ChEMBL document CHEMBL1125273, “Synthesis and biological evaluation of quinocarcin derivatives: thioalkyl-substituted quinones and hydroquinones” (J Med Chem, 1991)
Converted amounts (≈) assume the structure as drawn.

What was measured:
CCRF S-180 [1] = assay: Ratio of ILS tested compound/quinocarcin against murine sarcoma S-180 tumor cell line implanted subcutaneously in mice and the compound administered intravenously at a dose of 10 mg/kg on days 1-5.; format: functional, Mus musculus; conditions: route intravenous
St-4 [2] = assay: Ratio of ILS tested compound/quinocarcin against St-4 tumor cell line implanted subcutaneously in mice and the compound administered intravenously at a dose of 13.8 mg/kg on days 1-5.; format: functional, Homo sapiens; conditions: route intravenous
Co-3 = assay: Ratio of ILS tested compound/quinocarcin against Co-3 tumor cell line implanted subcutaneously in mice and the compound administered intravenously at a dose of 13.8 mg/kg on days 1-5.; format: functional, Homo sapiens; conditions: route intravenous
[3] = Antitumor activity in vivo in CD2F1 mice measured in terms of percent increase in lifespan calculated at a dose of 5-10 mg/kg intraperitoneally on days 1-5.; format: functional, Mus musculus
Outline: (§1)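 P388 lymphocytic leukemia cells (1×10^6) were implanted ip into CD2F1 mice (about 22 g), five mice per group. Drug was given ip from the day after implantation, either once (day 1) or daily on days 1–5. ILS = (T/C − 1) × 100, where T and C are the median survival times of treated and control mice.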

[4] = Antitumor activity in vivo in CD2F1 mice measured in terms of percent increase in lifespan calculated at a dose of 12.5 mg/kg intraperitoneally on day one.; format: functional; conditions: Mus musculus, ip, route intraperitoneal; outline: as §1
HeLa = assay: In vitro concentration required to inhibit the growth of HeLa S3 cells by 50%; format: functional, cell-based; conditions: Homo sapiens
Outline: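 HeLa S3 cells (5 × 10⁴) seeded in Eagle's MEM with 10% FBS and 0.06 mg/mL kanamycin; graded drug concentrations, diluted in growth medium, added 24 h after seeding. Incubated 72 h at 37 °C, humidified 5% CO₂. Monolayers then washed, detached with 0.05% trypsin/0.02% EDTA and counted electronically; IC50 taken as concentration giving 50% growth inhibition.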

[5] = Ratio of the ILS tested compound/quinocarcin was determined in CD2F1 mice on days 1-5.; format: functional, Mus musculus
Outline: (§2)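 CD2F1 mice (5 per group) received 10^6 P388 cells ip. Drug was given ip on day 1 or on days 1–5. ILS was taken as (T/C − 1) × 100 from median survival times, and each compound's ILS was divided by the ILS of quinocarcin.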

[6] = Ratio of the ILS tested compound/quinocarcin was determined for day one in CD2F1 mice.; format: functional, Mus musculus; outline: as §2
LC-06 cell line = assay: Ratio of ILS tested compound/quinocarcin against LC-06 cell lines implanted subcutaneously in mice and the compound administered intravenously at a dose of 5.59 mg/kg on days 1-5.; format: functional, Homo sapiens; conditions: route intravenous
Homo sapiens [7] = assay: Ratio of ILS tested compound/quinocarcin against human mammary carcinoma MX-1 cell line implanted subcutaneously in mice and the compound administered intravenously at a dose of 5.59 mg/kg on days 1-5.c means number of cured mice.; format: functional; conditions: route intravenous
St-4 [8] = assay: Ratio of ILS tested compound/quinocarcin against St-4 tumor cell line implanted subcutaneously in mice and the compound administered intravenously at a dose of 8.78 mg/kg on days 1-5.; format: functional, Homo sapiens; conditions: route intravenous
Homo sapiens [9] = assay: Ratio of ILS tested compound/quinocarcin against human mammary carcinoma MX-1 cell line implanted subcutaneously in mice and the compound administered intravenously at a dose of 4.41 mg/kg on days 1-5.c means number of cured mice.; format: functional; conditions: route intravenous
[10] = Antitumor activity in vivo in CD2F1 mice measured in terms of percent increase in lifespan calculated at a dose of 6.25 mg/kg intraperitoneally on days 1-5.; format: functional; conditions: Mus musculus, ip, route intraperitoneal; outline: as §1
[11] = Antitumor activity in vivo in CD2F1 mice measured in terms of percent increase in lifespan calculated at a dose of 25 mg/kg intraperitoneally on day one.; format: functional; conditions: Mus musculus, ip, route intraperitoneal; outline: as §1
[12] = Antitumor activity in vivo in CD2F1 mice measured in terms of percent increase in lifespan calculated at a dose of 12.5 mg/kg intraperitoneally on days 1-5.; format: functional; conditions: Mus musculus, ip, route intraperitoneal; outline: as §1
[13] = Antitumor activity in vivo in CD2F1 mice measured in terms of percent increase in lifespan calculated at a dose of 50 mg/kg intraperitoneally on days 1-5.; format: functional; conditions: Mus musculus, ip, route intraperitoneal; outline: as §1
[14] = Antitumor activity in vivo in CD2F1 mice measured in terms of percent increase in lifespan calculated at a dose of 6.25 mg/kg intraperitoneally on day one.; format: functional; conditions: Mus musculus, ip, route intraperitoneal; outline: as §1
CCRF S-180 [15] = assay: Ratio of ILS tested compound/quinocarcin against murine sarcoma S-180 tumor cell line implanted subcutaneously in mice and the compound administered intravenously at a dose of 12.5 mg/kg on days 1-5.; format: functional, Mus musculus; conditions: route intravenous
Homo sapiens [16] = assay: Ratio of ILS tested compound/quinocarcin against human mammary carcinoma MX-1 cell line implanted subcutaneously in mice and the compound administered intravenously at a dose of 4.67 mg/kg on days 1-5.c means number of cured mice.; format: functional; conditions: route intravenous
CCRF S-180 [17] = assay: Ratio of ILS tested compound/quinocarcin against murine sarcoma S-180 tumor cell line implanted subcutaneously in mice and the compound administered intravenously at a dose of 3.13 mg/kg on days 1-5.; format: functional, Mus musculus; conditions: route intravenous
[18] = Antitumor activity in vivo in CD2F1 mice measured in terms of percent increase in lifespan calculated at a dose of 3.13 mg/kg intraperitoneally on days 1-5.; format: functional; conditions: Mus musculus, ip, route intraperitoneal; outline: as §1
Homo sapiens [19] = assay: Ratio of ILS tested compound/quinocarcin against human mammary carcinoma MX-1 cell line implanted subcutaneously in mice and the compound administered intravenously at a dose of 2.97 mg/kg on days 1-5.; format: functional; conditions: route intravenous

With `COc1cccc2c1[C@@H]1COC3[C@@H]4C[C@@H](C(=O)O)[C@H]([C@H](C2)N31)N4C` (some centres not stated) as the compound, how does the T/C (CCRF S-180 [1]) read?
The T/C was 0.74.

What about the T/C (St-4 [2]) of the same compound?
Its T/C is 0.42.

And the T/C (Co-3)?
Its T/C is 0.22.

What about the ILS [3] of the same compound?
The ILS was 120%.

And the ILS at 12.5 mg/kg [4]?
Its ILS at 12.5 mg/kg is 48%.

And the IC50 (HeLa)?
Its IC50 is 0.11 µg/mL (≈ 0.333 µM).

What about the R [5] of the same compound?
Its R is 1.

And the R [6]?
The R was 1.

What about the T/C (LC-06 cell line) of the same compound?
The T/C was 0.23.

What about the T/C (Homo sapiens [7]) of the same compound?
Its T/C is 0.01.

And the T/C (St-4 [8])?
Its T/C is 0.55.

What about the T/C (Homo sapiens [9]) of the same compound?
Its T/C is 0.

Which ILS at 12.5 mg/kg [4] does the source give for `CCSC1=C(SCC)C(=O)C2=C(C[C@H]3[C@H]4[C@H](C(=O)O)C[C@@H](C(C#N)N3[C@H]2CO)N4C)C1=O` (some centres not stated) here?
Its ILS at 12.5 mg/kg is 50%.

What about the IC50 (HeLa) of the same compound?
Its IC50 is 0.11 µg/mL (≈ 0.23 µM).

And the R [5]?
The R was 0.42.

What about the ILS at 6.25 mg/kg [10] of the same compound?
The ILS at 6.25 mg/kg was 51%.

What about the R [6] of the same compound?
The R was 1.16.

With `CCSC1=C(OC)C(=O)C2=C(C1=O)[C@H](CO)N1C(C#N)[C@@H]3C[C@@H](C(=O)O)[C@H]([C@@H]1C2)N3C` (some centres not stated) as the compound, how does the ILS at 25 mg/kg [11] read?
Its ILS at 25 mg/kg is 31%.

What about the IC50 (HeLa) of the same compound?
The IC50 was 2.88 µg/mL (≈ 6.44 µM).

And the R [5]?
The R was 0.76.

And the ILS at 6.25 mg/kg [10]?
Its ILS at 6.25 mg/kg is 59%.

What about the R [6] of the same compound?
The R was 0.72.

For `CCCSC1=C(SCCC)C(=O)C2=C(C[C@H]3[C@H]4[C@H](C(=O)O)C[C@@H](C5OC[C@@H]2N53)N4C)C1=O` (some centres not stated), which ILS at 12.5 mg/kg [4] is on record?
The ILS at 12.5 mg/kg was 58%.

What about the IC50 (HeLa) of the same compound?
Its IC50 is 0.03 µg/mL (≈ 0.0627 µM).

And the R [5]?
The R was 0.98.

And the ILS at 6.25 mg/kg [10]?
The ILS at 6.25 mg/kg was 86%.

What about the R [6] of the same compound?
The R was 1.21.

Which ILS at 12.5 mg/kg [4] does the source give for `COC1=C(SC(C)C)C(=O)C2=C(C1=O)[C@H](CO)N1C(C#N)[C@@H]3C[C@@H](C(=O)O)[C@H]([C@@H]1C2)N3C` (some centres not stated) here?
The ILS at 12.5 mg/kg was 21%.

And the IC50 (HeLa)?
The IC50 was 1.12 µg/mL (≈ 2.43 µM).

And the R [5]?
Its R is 0.68.

What about the R [6] of the same compound?
Its R is 0.58.

What about the ILS at 12.5 mg/kg [12] of the same compound?
The ILS at 12.5 mg/kg was 51%.

With `CCOC(=O)CSC1=C(SCC(=O)OCC)C(=O)C2=C(C[C@H]3[C@H]4[C@H](C(=O)O)C[C@@H](C(C#N)N3[C@H]2CO)N4C)C1=O` (some centres not stated) as the compound, how does the IC50 (HeLa) read?
The IC50 was 9.96 µg/mL (≈ 16.8 µM).

And the ILS at 50 mg/kg [13]?
The ILS at 50 mg/kg was 30%.

Which results are given for `CC(C)Sc1c(O)c2c(c(O)c1SC(C)C)[C@H](CO)N1C(C#N)[C@@H]3C[C@@H](C(=O)O)[C@H]([C@@H]1C2)N3C` (some centres not stated)?
ILS at 12.5 mg/kg [4]: 51%; IC50 (HeLa): < 0.03 µg/mL; R [5]: 1.09; ILS at 6.25 mg/kg [10]: 102%; R [6]: 1

Which ILS at 6.25 mg/kg [14] does the source give for `CN1[C@@H]2[C@H](C(=O)O)C[C@H]1C(C#N)N1[C@@H](CO)c3c(O)c(SCCO)c(SCCO)c(O)c3C[C@@H]21` (some centres not stated) here?
Its ILS at 6.25 mg/kg is 18%.

And the IC50 (HeLa)?
Its IC50 is 3.24 µg/mL (≈ 6.33 µM).

And the R [5]?
The R was 0.39.

And the ILS at 6.25 mg/kg [10]?
Its ILS at 6.25 mg/kg is 41%.

What about the R [6] of the same compound?
The R was 0.44.

Which results are given for `CN1[C@@H]2[C@H](C(=O)O)C[C@H]1C(C#N)N1[C@@H](CO)C3=C(C[C@@H]21)C(=O)C(SCCO)=C(SCCO)C3=O` (some centres not stated)?
ILS at 12.5 mg/kg [4]: 26%; IC50 (HeLa): 2.47 µg/mL (≈ 4.85 µM); ILS at 6.25 mg/kg [10]: 20%; R [6]: 0.62

Which ILS at 6.25 mg/kg [14] does the source give for `CCSC1=C(OC)C(=O)C2=C(C[C@H]3[C@H]4[C@H](C(=O)O)C[C@@H](C(C#N)N3[C@H]2CO)N4C)C1=O` (some centres not stated) here?
Its ILS at 6.25 mg/kg is 29%.

What about the IC50 (HeLa) of the same compound?
Its IC50 is 2.42 µg/mL (≈ 5.41 µM).

What about the R [5] of the same compound?
The R was 0.65.

And the ILS at 6.25 mg/kg [10]?
The ILS at 6.25 mg/kg was 51%.

And the R [6]?
The R was 0.67.

And the T/C (CCRF S-180 [15])?
Its T/C is 0.47.

With `CC(C)SC1=C(SC(C)C)C(=O)C2=C(C[C@H]3[C@H]4[C@H](C(=O)O)C[C@@H](C5OC[C@@H]2N53)N4C)C1=O` (some centres not stated) as the compound, how does the T/C (Homo sapiens [16]) read?
The T/C was 0.

What about the T/C (CCRF S-180 [17]) of the same compound?
The T/C was 0.73.

And the ILS at 3.13 mg/kg [18]?
Its ILS at 3.13 mg/kg is 98%.

And the ILS at 6.25 mg/kg [14]?
Its ILS at 6.25 mg/kg is 69%.

What about the IC50 (HeLa) of the same compound?
Its IC50 is 0.0019 µg/mL (≈ 0.00397 µM).

What about the R [5] of the same compound?
Its R is 1.11.

And the R [6]?
The R was 1.57.

And the T/C (Homo sapiens [19])?
Its T/C is 0.046.

What does the source list for `CN1[C@@H]2[C@H](C(=O)O)C[C@H]1C(C#N)N1[C@@H](CO)C3=C(C[C@@H]21)C(=O)C(SC(C)(C)C)=C(SC(C)(C)C)C3=O` (some centres not stated)?
ILS at 3.13 mg/kg [18]: 46%; ILS at 25 mg/kg [11]: 48%; IC50 (HeLa): 0.004 µg/mL (≈ 0.00749 µM); R [5]: 0.5; R [6]: 1.26
